# Measured values of several laboratories.
# Lines come from different studies, so protocols differ.
# Cell line: CCRF-CEM
# Observed: cell growth or viability
SMILES,test,setting,IC50 [µM]
COC(=O)c1cc(CCc2cc(OC)ccc2OC)sc1N,,48 h,1.4
O=C1C(=Cc2ccccc2)CN(C(=O)CCC(=O)N2CC(=Cc3ccccc3)C(=O)C(=Cc3ccccc3)C2)CC1=Cc1ccccc1,,72 h,1.21
CCOC(=O)c1cc(CCc2ccc(OC)cc2)sc1N,,48 h,1.9
O=C1C(=Cc2ccccc2)CN(C(=O)C(=O)N2CC(=Cc3ccccc3)C(=O)C(=Cc3ccccc3)C2)CC1=Cc1ccccc1,,72 h,0.75
COc1cc(OC)cc(C(=O)c2cc3c(-c4ccccc4)c(O)ccc3o2)c1,,72 h,9.6
O=C1C(=Cc2ccccc2)CN(C(=O)C=CC=CC(=O)N2CC(=Cc3ccccc3)C(=O)C(=Cc3ccccc3)C2)CC1=Cc1ccccc1,,72 h,39.2
O=C(CN1C(=O)SC(=Cc2ccccc2)C1=O)Nc1nc2c(Cl)cccc2s1,MTT,48 h,35.1
COc1cccc(C(=O)c2cc3c(-c4ccccc4)c(O)ccc3o2)c1,,72 h,35
CCOC(=O)c1c(N)sc(CCc2cc(OC)ccc2OC)c1C(=O)OCC,,48 h,20
CC[C@]1(O)C[C@H]2CN(CCc3c([nH]c4ccccc34)[C@@](C(=O)OC)(c3cc4c(cc3OC)N(C=O)[C@H]3[C@@](O)(C(=O)OC)[C@H](OC(C)=O)[C@]5(CC)C=CCN6CC[C@]43[C@@H]65)C2)C1,fluorescence,72 h,0.0104
CCOC(=O)c1cc(CCc2cc(OC)ccc2OC)sc1N,,48 h,0.4
O=C(CN1C(=O)SC(=Cc2ccc(F)cc2)C1=O)Nc1cccc(C(F)(F)F)c1,MTT,48 h,30.1
COc1cccc(C(=O)c2cc3c(-c4ccccc4)c(OC)ccc3o2)c1,,72 h,5.4
O=C(CN1C(=O)SC(=Cc2ccccc2)C1=O)Nc1ccc(F)cc1F,MTT,48 h,32.3
CC[C@]1(O)C[C@@H]2CN(CCc3c([nH]c4ccccc34)[C@@](C(=O)OC)(c3cc4c(cc3OC)N(C)[C@H]3[C@@](O)(C(=O)OC)[C@H](OC(C)=O)[C@]5(CC)C=CCN6CC[C@]43[C@@H]65)C2)C1,MTT,72 h,0.002
COc1ccc(C(=O)c2cc3c(-c4ccccc4)c(OC)ccc3o2)cc1,,72 h,1.5
COc1cccc2c1C(=O)c1c(O)c3c(c(O)c1C2=O)C[C@@](O)(C(=O)CO)C[C@@H]3O[C@H]1C[C@H](N)[C@H](O)[C@H](C)O1,resazurin,72 h,0.01
COC(=O)c1c(N)sc(CCc2cc(OC)ccc2OC)c1C,,48 h,30
COc1ccc2oc(C(=O)c3ccccc3)cc2c1-c1ccccc1,,72 h,> 50
Cc1ccc(C=C2SC(=O)N(CC(=O)Nc3ccc(F)cc3F)C2=O)cc1C,MTT,48 h,31.9
O=C1NCCc2[nH]c(-c3ccncc3)cc21,,,2.5
N#Cc1cc(CCc2ccccc2)sc1N,,48 h,32
Cc1ccc(C=C2SC(=O)N(CC(=O)Nc3ccc(Cl)cc3C(F)(F)F)C2=O)cc1,MTT,48 h,31.8
